{"data": "Measured values from different studies", "note": "Compare with care: the assays were run in different laboratories."}
{"SMILES": "Cc1ccc2c(c1)nc(/C=C/c1cccc3cccnc13)n2-c1ccccc1", "assay": "metabolic stability", "system": "rat, liver microsomes", "conditions": "1.5 µM, 45 min", "endpoint": "compound remaining", "result": "17.8%"}
{"SMILES": "N=C(N)c1ccc(OCc2ccc(COc3ccc(C(=N)N)cc3)cc2)cc1", "assay": "haemolysis", "system": "sheep", "conditions": "200 µg/mL, 20 h", "endpoint": "haemolysis", "result": "0.4%"}
{"SMILES": "Nc1ncnc2c1ncn2[C@@H]1C=C[C@@]2(CO)C[C@@H]12", "tested on": "MT4", "assay": "cell growth or viability, MTT", "conditions": "5 days", "endpoint": "CC50", "result": "> 100 µg/mL"}
{"SMILES": "C[C@H](Cn1cnc2c(N)ncnc21)OCP(=O)(O)O", "tested on": "MT4", "assay": "cell growth or viability, MTT", "conditions": "5 days", "endpoint": "CC50", "result": "6.73 µg/mL"}
{"SMILES": "N=C(N)c1ccc(OCCCCCCCOc2ccc(C(=N)N)cc2)cc1", "assay": "haemolysis", "system": "sheep", "conditions": "200 µg/mL, 20 h", "endpoint": "haemolysis", "result": "9.2%"}
{"SMILES": "COc1cccc2c1C(=O)c1c(O)c3c(c(O)c1C2=O)C[C@@](O)(C(=O)CO)C[C@@H]3O[C@H]1C[C@H](N)[C@H](O)[C@H](C)O1", "tested on": "BJ", "assay": "cell growth or viability", "endpoint": "IC50", "result": "0.1 µM"}
{"SMILES": "N=C(N)c1ccccc1OCc1cccc(COc2ccccc2C(=N)N)c1", "assay": "haemolysis", "system": "sheep", "conditions": "200 µg/mL, 1 h", "endpoint": "haemolysis", "result": "0%"}
{"SMILES": "Cc1ccnc2c1NC(=O)c1cccnc1N2C1CC1", "tested on": "MT4", "assay": "cell growth or viability, MTT", "conditions": "5 days", "endpoint": "CC50", "result": "0.82 µg/mL"}
{"SMILES": "CC(=O)Nc1nnc(N2CCN([C@@H](C)c3ccc4c(c3)OCO4)CC2)s1", "system": "dog, plasma", "conditions": "1 µM", "endpoint": "fraction unbound", "result": 0.125}
{"SMILES": "C=C(CCO)Cn1cnc2c(=O)[nH]c(N)nc21", "tested on": "MT4", "assay": "cell growth or viability, MTT", "conditions": "7 days", "endpoint": "CC50", "result": "> 100 µM"}
{"SMILES": "N=C(N)c1ccc(OCCSCCOc2ccc(C(=N)N)cc2)cc1", "assay": "haemolysis", "system": "sheep", "conditions": "200 µg/mL, 20 h", "endpoint": "haemolysis", "result": "0%"}
{"SMILES": "COc1cc(/C=C/C(=O)OCCCc2ccc(O[C@H](COC(=O)/C=C/c3ccc(O)c(OC)c3)[C@@H](OC)c3ccc(O)c(OC)c3)c(OC)c2)ccc1O", "tested on": "MT4", "assay": "cell growth or viability", "conditions": "72 h", "endpoint": "CC50", "result": "> 10 µM"}
{"SMILES": "CON=C(N)c1ccc(-c2ccc(-c3ccc(C(N)=NOC)cc3)o2)cc1", "tested on": "Cytochrome P450 2J2 (CYP2J2, Homo sapiens, UniProt P51589)", "assay": "enzyme activity, substrate", "endpoint": "Km", "result": "0.9 µM"}
{"SMILES": "O=c1ccn([C@@H]2C=C[C@@]3(CO)C[C@@H]23)c(=O)[nH]1", "tested on": "MT4", "assay": "cell growth or viability, MTT", "conditions": "5 days", "endpoint": "CC50", "result": "> 100 µg/mL"}
{"SMILES": "Cc1ncsc1-c1ccc(CNC(=O)[C@@H]2C[C@@H](O)CN2C(=O)[C@@H](NC(=O)CCCCCCCCCCNC(=O)O[C@H]2C[C@@H](C)C=C3C=C[C@H](C)[C@H](CC[C@@H]4C[C@@H](O)CC(=O)O4)[C@H]32)C(C)(C)C)cc1", "assay": "metabolic stability", "system": "mouse, liver microsomes", "conditions": "1 µM, 5 min, pH 7.4", "endpoint": "compound remaining", "result": "41.2%"}
